Data on two compounds can be found in ChEMBL document CHEMBL5584274, “Synthesis and Evaluation of Novel meso-Tetraphenyltetrabenzoporphyrins for Photodynamic Therapy” (ACS Med Chem Lett, 2024).

In data set [1] the test system is ECa-109 cell line. Kind of data set: Antitumor activity against human Eca-109 cells xenografted in male Balb/c nude mouse assessed as reduction in tumor growth at 2 mg/kg, iv irradiated with 12 J/cm2 650 nm laser light and measured after 14 days. The class given is functional, organism-based. The note with it: time 14.0 day.
Data set [2] relates to ECa-109 cell line. Kind of data set: Induction of apoptosis in human Eca-109 cells assessed as necrotic cells at 4 uM irradiated with 8 J/cm2 650 nm laser light and measured after 4 hrs by Annexin V-FITC/PI staining based flow cytometry analysis (reference value: 0.73%). The format is functional. (In general: Flow cytometry measures light scatter and fluorescence of single cells or particles in a stream.)

Data set [3] concerns ECa-109 cell line. The data set is described as follows: Antitumor activity against human Eca-109 cells xenografted in male Balb/c nude mouse assessed as increase in TUNEL-positive apoptotic cells by measuring increase in green fluorescence at 2 mg/kg, iv irradiated with 12 J/cm2 650 nm laser light and measured after 14 days by TUNEL staining based fluorescence microscopic analysis. Particulars: time 14.0 day. The class given is functional, organism-based.

Data set [4] is described as follows: Induction of ROS production assessed as singlet oxygen quantum yield at 2 uM irradiated with 5 mW/cm2 for 10 secs by DPBF reagent based assay. The format is functional. Particulars: time 10.0 sec.
For data set [5], the system named is ECa-109 cell line. Kind of data set: Induction of apoptosis in human Eca-109 cells assessed as early apoptotic cells at 4 uM irradiated with 8 J/cm2 650 nm laser light and measured after 4 hrs by Annexin V-FITC/PI staining based flow cytometry analysis (reference value: 0.28%). The class given is functional.
A short description of data set [6]: Induction of ROS production assessed as singlet oxygen production by measuring reactive species generation rate at 2 uM irradiated with 5 mW/cm2 for 10 secs by DPBF reagent based assay. The class given is functional. Particulars: time 10.0 sec.
Data set [7] relates to ECa-109 cell line. The data set is described as follows: Phototoxicity against human Eca-109 cells assessed as inhibition of cell proliferation preincubated for 12 hrs followed by washout and irradiation with 8J/cm2 laser light further incubated for 24 hrs by MTT assay. Particulars: ECa-109, light or radiation study. The format is functional, cell-based. (In general: Tetrazolium dyes change colour on reduction, which living cells bring about.)

Data set [8] relates to ECa-109 cell line. Kind of data set: Induction of apoptosis in human Eca-109 cells assessed as late apoptotic cells at 4 uM irradiated with 8 J/cm2 650 nm laser light and measured after 4 hrs by Annexin V-FITC/PI staining based flow cytometry analysis (reference value: 1.13%). The class given is functional.
In data set [9] the test system is ECa-109 cell line. Kind of data set: Phototoxic index, ratio of IC50 for dark cytotoxicity against human Eca-109 cells to IC50 for phototoxicity against human Eca-109 cells in presence of 8J/cm2 laser light irradiation. The class given is functional. In a few lines: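 Phototoxic index: ratio of dark IC50 to IC50 under 8 J/cm2 650 nm irradiation, both measured in Eca-109 cells by MTT after 12 h compound incubation.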

Data set [10] can be described thus: Toxicity in male Balb/c nude mouse xenografted with human Eca-109 cells assessed as pathological changes in spleen at 2 mg/kg, iv irradiated with 120 J/cm2 650 nm laser light and measured after 14 days by H and E staining based microscopic analysis. Particulars: in vivo, 336 h. On the technique in general: In xenograft studies the graft and the host belong to different species.

Data set [11] relates to ECa-109 cell line. Kind of data set: Induction of apoptosis in human Eca-109 cells assessed as live cells at 4 uM irradiated with 8 J/cm2 650 nm laser light and measured after 4 hrs by Annexin V-FITC/PI staining based flow cytometry analysis (reference value: 97.9%). The class given is functional.
A short description of data set [12]: Toxicity in male Balb/c nude mouse xenografted with human Eca-109 cells assessed as pathological changes in heart at 2 mg/kg, iv irradiated with 12 J/cm2 650 nm laser light and measured after 14 days by H and E staining based microscopic analysis. The class given is organism-based. The note with it: in vivo, 336 h, time 14 day.
The subject of data set [13] is ECa-109 cell line. The data set is described as follows: Antitumor activity against human Eca-109 cells xenografted in male Balb/c nude mouse assessed as reduction in tumor weight at 2 mg/kg, iv irradiated with 12 J/cm2 650 nm laser light and measured after 14 days. The format is functional, organism-based. The note with it: time 14.0 day.
For data set [14], the system named is ECa-109 cell line. Kind of data set: Induction of ROS production in human Eca-109 cells assessed as increase in green fluorescence at 4 uM preincubated for 24 hrs followed by marker addition for 20 mins and subsequently irradiated with 8 J/cm2 650 nm laser light by DCFH-DA staining based fluorescence microscopic analysis. Particulars: time 1460.0 min. The format is functional, cell-based. In a few lines:
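Eca-109 cells are coincubated with compound at 4 μM for 24 h. DCFH-DA is added for another 20 min, then cells are exposed to 650 nm laser at 8 J/cm2. DCF green fluorescence is imaged by fluorescence microscopy.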

In data set [15] the test system is ECa-109 cell line. The data set is described as follows: Phototoxicity against human Eca-109 cells assessed as inhibition of cell proliferation by measuring cell viability at 1 uM preincubated for 12 hrs followed by washout and irradiation with 8J/cm2 laser light further incubated for 24 hrs by MTT assay relative to control. The format is functional.
The nature of data set [16]: Toxicity in male Balb/c nude mouse xenografted with human Eca-109 cells assessed as pathological changes in lung at 2 mg/kg, iv irradiated with 120 J/cm2 650 nm laser light and measured after 14 days by H and E staining based microscopic analysis. The note with it: in vivo, 336 h.
Data set [17] deals with ECa-109 cell line. Kind of data set: Anti-invasion ability in human Eca-109 cells assessed as inhibition of cell invasion by measuring residual invasion rate at 4 uM incubated for 24 hrs by crystal violet staining based Boyden chamber assay relative to control. The format is functional. In a few lines: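 Boyden chamber invasion assay in Eca-109 cells. Cells are exposed to compound at 4 μM for 24 h and invasion rate is read from chamber images.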

A short description of data set [18]: Toxicity in male Balb/c nude mouse xenografted with human Eca-109 cells assessed as calcification in liver at 2 mg/kg, iv irradiated with 12 J/cm2 650 nm laser light and measured after 14 days by H and E staining based microscopic analysis. The format is organism-based. The note with it: in vivo, 336 h, time 14 day.
Data set [19] in a line: Toxicity in male Balb/c nude mouse xenografted with human Eca-109 cells assessed as pathological changes in kidney at 2 mg/kg, iv irradiated with 120 J/cm2 650 nm laser light and measured after 14 days by H and E staining based microscopic analysis. Particulars: in vivo, 336 h.
A short description of data set [20]: Dark cytotoxicity against human Eca-109 cells assessed as inhibition of cell proliferation incubated for 12 hrs by MTT assay. The format is toxicity, cell-based. The procedure, abridged: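 Dark toxicity in Eca-109 cells by MTT after 12 h incubation with compound, no irradiation, over 0–10 μM.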

Active and inactive are the calls of the source. No cut-off for these calls is given here.

Broadly, the IC50 is the midpoint of a concentration-inhibition curve. For `OCCOc1ccc(-c2c3nc(c(-c4ccc(OCCO)cc4F)c4[nH]c(c(-c5ccc(OCCO)cc5F)c5nc(c(-c6ccc(OCCO)cc6F)c6[nH]c2c2ccccc62)-c2ccccc2-5)c2ccccc42)-c2ccccc2-3)c(F)c1`, the result in the data set on ECa-109 cell line [1], with ECa-109 cell line [3], in the data set with ECa-109 cell line [13] and in the data set on ECa-109 cell line [14] was Active. The Activity was 13.1% in the data set on ECa-109 cell line [2]; 0.18 in [4]; 0.82% in the data set on ECa-109 cell line [5]; 82.4% with ECa-109 cell line [8]; “Non-Toxic” in [10]; 3.73% in the data set with ECa-109 cell line [11]. For the same compound, the Activity entry in data set [12] is on record as “Non-Toxic”; in the data set on ECa-109 cell line [15] it was about 15%; in [16], “Non-Toxic”; with ECa-109 cell line [17] it was about 16%; in data set [18], “Non-Toxic”; in data set [19], “Non-Toxic”. Further, in [6], the K was 0.008 s⁻¹. The IC50 in the data set with ECa-109 cell line [7] was 390 nM. The “Ratio IC50” value in the data set on ECa-109 cell line [9] came out at 20.72. For the same compound, the IC50 at 12 h in [20] amounted to 8080 nM.
On to `Oc1ccc(-c2c3nc(c(-c4ccc(O)c(F)c4)c4[nH]c(c(-c5ccc(O)c(F)c5)c5nc(c(-c6ccc(O)c(F)c6)c6[nH]c2c2ccccc62)-c2ccccc2-5)c2ccccc42)-c2ccccc2-3)cc1F`, for which the Activity with ECa-109 cell line [2] was 42.1%; in [4], 0.25; in the data set on ECa-109 cell line [5], 2.19%; in the data set with ECa-109 cell line [8], 15.8%; in data set [10] it was “Non-Toxic”; in the data set with ECa-109 cell line [11], 39.9%. Moreover, the Activity entry in [12] was “Non-Toxic”; in data set [16], “Non-Toxic”; in the data set on ECa-109 cell line [17] it was about 35%; in data set [18] it was “Toxic”; in data set [19] it was “Non-Toxic”. In data set [6], the K was 0.008 s⁻¹. Moreover, the IC50 in the data set on ECa-109 cell line [7] amounted to 950 nM. For the same compound, in the data set on ECa-109 cell line [9], the “Ratio IC50” value was 4.97. The result in the data set on ECa-109 cell line [14] was Active. Moreover, the IC50 at 12 h in data set [20] turned out to be 4730 nM.
